Screening data as filed in PubChem BioAssay.
SIRT5 inh: sirtuin-5 (human) deacylase inhibition; AID 652115; Purified SirT5, succinyl-peptide AMC, trypsin-coupled fluorescence; 330,000 compounds, 1.1% hits; Q9NXA8; inhibition, % at 15 µM; in the data active means inhibition above about 15%; inconclusive means no clear call, values can overlap the other calls
Target sequence (Q9NXA8 whole entry, looked up): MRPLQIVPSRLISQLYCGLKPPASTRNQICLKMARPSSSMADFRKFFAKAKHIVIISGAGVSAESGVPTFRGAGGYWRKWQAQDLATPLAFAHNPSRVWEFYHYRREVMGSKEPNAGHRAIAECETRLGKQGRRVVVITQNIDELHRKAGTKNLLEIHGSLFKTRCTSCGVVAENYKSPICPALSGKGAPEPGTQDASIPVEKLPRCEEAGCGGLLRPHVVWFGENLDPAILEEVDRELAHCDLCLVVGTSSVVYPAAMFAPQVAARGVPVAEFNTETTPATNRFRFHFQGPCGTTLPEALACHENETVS
DENV2 CPE rescue: inhibitors of DENV2 cytopathic effect | CPE inhibition, % at 9.99 µM | 350,000 compounds, 1.7% hits | AID 651640 | DENV2-infected cells, cytopathic effect rescue, plate reader; in the data active means CPE inhibition above about 20%, passing the limit was not always enough; inconclusive means no clear call, values can overlap the other calls; tested in BHK-21 cells;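 further: 0% = median of neutral control wells and 100% = median of positive control wells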
E-selectin induc: induces E-selectin expression in human endothelial cells | activation, % at 7.58 µM | P16581 | 260,000 compounds, 0.37% hits | HUVEC E-selectin immunofluorescence imaging; normalized: neutral wells 0, TNF-alpha wells 100 | AID 686992;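 active means mean E-selectin-positive cell signal at least 10% of the positive control, reached in at least 60% of replicates, without over 20% cell loss; inconclusive means no rule given, readout overlaps actives, possibly toxicity-flagged; inactive means the rest, including those meeting only one limit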
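System: HUVEC / Compound: single concentration / Signal: immunofluorescence imaging / Read-out: percent E-selectin-positive cells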
Active calls of the source: *. Shown are actives, neighbours in structure and some others; about 2.9% of the full set was active somewhere.

For COc1ccc(S(=O)(=O)Nc2cccc3c2O[C@@H](CN(C)CC2CCCCC2)[C@@H](C)CN([C@H](C)CO)C3=O)cc1 the results were E-selectin induc 0.
Cc1ccc(S(=O)(=O)Nc2ccc3c(c2)C(=O)N([C@H](C)CO)C[C@@H](C)[C@@H](CN(C)S(=O)(=O)c2ccc(F)cc2)OCCCC[C@@H](C)O3)cc1 was read as SIRT5 inh 12, DENV2 CPE rescue 19 and E-selectin induc 0.
Screening COc1ccc(CN2[C@H](CO)[C@H]3c4ccccc4NC[C@H]32)cc1 returned SIRT5 inh 2, DENV2 CPE rescue 10 and E-selectin induc 1.
CCCCCCSc1ccc(-c2nc3ccccn3c2NCCCC)cc1 was read as DENV2 CPE rescue 5 and E-selectin induc 0.
`N#Cc1ccc(-c2ccc3c(c2)[C@H]2[C@H](CCN2S(=O)(=O)c2cccc(F)c2)[C@@H](CO)N3)cc1` gave SIRT5 inh -4, DENV2 CPE rescue 12 and E-selectin induc 1.
`CC1CCCN(C(=O)COC(=O)C2CCN(S(=O)(=O)c3c(Cl)cccc3Cl)CC2)C1` (centres undefined) gave SIRT5 inh 18* and DENV2 CPE rescue -2.
Screening CC(C)NC(=O)Nc1cccc2c1O[C@H](CN(C)Cc1ccc(Cl)c(Cl)c1)[C@@H](C)CN([C@@H](C)CO)C2=O returned SIRT5 inh -7, DENV2 CPE rescue -2 and E-selectin induc 53*.
`C[C@@H]1CN([C@@H](C)CO)C(=O)Cc2cc(NS(=O)(=O)c3cccs3)ccc2O[C@H]1CN(C)C(=O)NC1CCCCC1` gave SIRT5 inh 3, DENV2 CPE rescue -4 and E-selectin induc 0.
CC(=O)NCC(=O)NC1CCCc2c1cnn2-c1ccc(C(C)(C)C)cc1 (centres undefined) was read as SIRT5 inh -4, DENV2 CPE rescue 31* and E-selectin induc 0.
COc1cc(NC(=O)Cc2ccc(OC)c(S(=O)(=O)N3CCOCC3)c2)c(OC)cc1Cl was read as SIRT5 inh 2, DENV2 CPE rescue 5 and E-selectin induc 1.
`CO[C@H]1CN(C)C(=O)c2ccc(NC(C)=O)cc2OC[C@@H](C)N(S(=O)(=O)c2cn(C)cn2)C[C@@H]1C` gave SIRT5 inh -1, DENV2 CPE rescue 26* and E-selectin induc 0.
`C[C@@H]1CN([C@H](C)CO)S(=O)(=O)c2ccc(C3=CCCC3)cc2O[C@H]1CN(C)S(=O)(=O)c1ccc(F)cc1` gave SIRT5 inh 4, DENV2 CPE rescue 3 and E-selectin induc 0.
For C[C@H](CO)N1C[C@H](C)[C@H](CN(C)S(=O)(=O)c2ccc(F)cc2)Oc2ncc(C#Cc3ccc(C(F)(F)F)cc3)cc2C1=O the results were SIRT5 inh 7, DENV2 CPE rescue inconclusive and E-selectin induc 0.
For CC(C)(C)OC(=O)C[C@H]1C/C=C\C[C@@H](CC(=O)NCCO)C(=O)N2CCC[C@H]2COC1=O the results were SIRT5 inh -3, DENV2 CPE rescue -4 and E-selectin induc 0.
`CC(=C1C(=O)c2ccccc2C1=O)N1CCc2ccccc2C1` gave SIRT5 inh -2 and DENV2 CPE rescue 7.
Screening COc1ccc(CN(C)C[C@H]2Oc3c(NC(=O)Nc4ccc(F)cc4)cccc3C(=O)N([C@@H](C)CO)C[C@@H]2C)cc1 returned SIRT5 inh 30*, DENV2 CPE rescue 2 and E-selectin induc -11.
`CCN(CC)C(=O)Cn1cc(C(=O)C(=O)NCCc2ccc(S(N)(=O)=O)cc2)c2ccccc21` gave SIRT5 inh 4 and DENV2 CPE rescue 10.
For Cc1cccc(OCC(=O)NNC(=O)C2CCCCC2C(=O)O)c1 (centres undefined) the results were SIRT5 inh 37*, DENV2 CPE rescue 22* and E-selectin induc 1.
`CCCNS(=O)(=O)c1ccc2c(c1)n(C)c(=O)n2C` gave SIRT5 inh 4 and DENV2 CPE rescue 0.
For O=S(=O)(c1cccc(F)c1)N1CCN(c2ncnc3scc(-c4ccc(F)cc4)c23)CC1 the results were SIRT5 inh 1, DENV2 CPE rescue -12 and E-selectin induc 0.
Cc1ccc(S(=O)(=O)N2C[C@H]3[C@H]4C(=O)N(Cc5ccccc5)C(=O)[C@H]4CC(=O)[C@H]3[C@@H]2c2ccccc2F)cc1 was read as SIRT5 inh 1, DENV2 CPE rescue -6 and E-selectin induc 3.
For CCC(CC)C(=O)Nc1nnc(S(=O)(=O)N2CCCc3ccccc32)s1 the results were DENV2 CPE rescue -5 and E-selectin induc 0.
For O=C(N[C@H]1CC[C@H](CCNS(=O)(=O)Cc2ccccc2)O[C@H]1CO)c1ccccc1F the results were SIRT5 inh 1.7*, DENV2 CPE rescue -2 and E-selectin induc 0.
For CC(C)NC(=O)N(C)C[C@H]1Oc2ccc(NC(=O)CCC(F)(F)F)cc2C(=O)N([C@@H](C)CO)C[C@@H]1C the results were SIRT5 inh -2, DENV2 CPE rescue 23* and E-selectin induc -6.
For COc1ccc(C#Cc2cnc3c(c2)C(=O)N([C@H](C)CO)C[C@@H](C)[C@@H](CN(C)C(=O)Nc2cccc(OC)c2)O3)cc1 the results were E-selectin induc 0.
Screening COc1ccccc1CNC1CCN(Cc2ccccc2)CC1 returned DENV2 CPE rescue 4.
CCCNC(=O)[C@@]1(C)c2ccccc2C(=O)N(Cc2ccc(OC(F)(F)F)cc2)[C@H]1c1ccc(CO)cc1 was read as SIRT5 inh -1 and DENV2 CPE rescue 20*.
For CCc1ccc(NC(=O)c2cc(S(=O)(=O)N3CCc4ccccc43)cn2C)cc1 the results were SIRT5 inh -1, DENV2 CPE rescue 0 and E-selectin induc 0.
`CCN1[C@@H]2c3ccc(C4=CCCCC4)c(=O)n3C[C@@H]2[C@@H](CO)[C@@H]1C(=O)N(C)C` gave SIRT5 inh 0, DENV2 CPE rescue 4 and E-selectin induc 0.
`Cc1ccc(C23OCCN2CCn2nc4ccccc4c23)cc1` (centres undefined) gave DENV2 CPE rescue 74* and E-selectin induc 0.
Screening O=C(NCCc1ccccn1)c1cc2ccccc2o1 returned SIRT5 inh -3, DENV2 CPE rescue -2 and E-selectin induc 0.
Screening Cc1onc(-c2c(F)cccc2Cl)c1C(=O)NCCc1ccc(S(N)(=O)=O)cc1 returned SIRT5 inh -2.
Screening Nc1cccc(-c2csc(-n3ncc(C(=O)O)c3C(F)(F)F)n2)c1 returned SIRT5 inh 29* and DENV2 CPE rescue 11.
